Experimental data pooled from the literature.
Compare with care: the assays were run in different laboratories.
Target: Microtubule-associated serine/threonine-protein kinase 1 (MAST1, Homo sapiens, UniProt Q9Y2H9)

SMILES	observed	technique	concentration	remaining binding
c1cnn2ncc(-c3ccnc(N4CCC45COC5)n3)c2c1	binding		1 µM	55%
COc1cnc(Nc2cccc(S(N)(=O)=O)c2)nc1N1CCN(c2ccccc2)C(=O)C1	binding	competition with immobilised ligand	1 µM	100%
COc1ccc2c(c1)O[C@H](c1ccc(OC)c(OC)c1)C[C@@H]2NC(=O)C1(c2ccc3c(c2)OC(F)(F)O3)CC1	cell-free assay	competition with immobilised ligand	1 µM	100%
COc1cnc(Nc2cccc(S(N)(=O)=O)c2)nc1N1CCN(c2ccccc2)CC1	binding	competition with immobilised ligand	1 µM	69%
CS(=O)(=O)N1CCCC(NC(=O)[C@H](CCC2CCCCC2)NC(=O)c2ccc(CNc3ncnc4c3nnn4-c3ccccc3)cc2)C1 (stereo partly drawn)	cell-free assay	competition with immobilised ligand	0.1 µM	100%
O=C(c1ccc(Nc2ncc(Cl)c(-c3cc4ccccc4s3)n2)cc1)N1CCC(N2CCCC2)CC1	binding	competition with immobilised ligand	1 µM	52%
O=C(Nc1c[nH]nc1C(=O)NC1CCNCC1)c1cc(F)cc(F)c1	binding	competition with immobilised ligand	1 µM	100%
O=C(NCCCN1CCOCC1)c1ccc(Nc2nccc(-c3cc4ccccc4s3)n2)cc1	binding	competition with immobilised ligand	1 µM	78%
Nc1ncc2c(n1)-c1c([nH]c3ccc(C#CC4CC4)cc13)CCCC2	binding	competition with immobilised ligand	1 µM	62%
CCN1CCN(Cc2ccc(C(=O)Nc3ccc(C)c(Oc4ccc5c(c4)CC(=O)N5)c3)cc2C(F)(F)F)CC1	binding	competition with immobilised ligand	1 µM	100%
CN(C)c1ncc(F)c(-c2cnn3ncccc23)n1	binding		1 µM	96%
Cc1c(NC(=O)c2cc(C(N)=O)nc3cc(F)ccc23)c(C(F)(F)F)nn1Cc1ccc(C#N)cc1	cell-free assay	competition with immobilised ligand	1 µM	77%
Cc1cnn2ncc(-c3ccnc(N(C)C)n3)c2c1	binding		1 µM	100%
COc1ccc2cc(OCC3(C(=O)O)CN(C(=O)c4ccc(F)cc4)C3)ccc2c1	cell-free assay	competition with immobilised ligand	1 µM	100%
N[C@@H]1CCN(c2nccc(-c3cnn4ncccc34)n2)C1	binding		1 µM	100%
C[C@@H](c1ccc(-n2cnc3c(N)ncnc32)cc1)N1CCc2nn(C)c(Cc3ccccc3)c2C1=O	binding	competition with immobilised ligand	0.1 µM	40%
CN(C)c1nccc(-c2cnn3ncccc23)n1	binding		1 µM	76%
O=C(Nc1cccnn1)N1CC(C/C=C/c2cncc(Oc3ccc(C(F)(F)F)cn3)n2)C1	cell-free assay	competition with immobilised ligand	1 µM	58%
C[C@@H]1CCN(c2nccc(-c3cnn4ncccc34)n2)C1	binding		1 µM	100%
O=C(c1ccc(Nc2ncc(Cl)c(-c3ccc(Cl)s3)n2)cc1)N1CCC(N2CCCC2)CC1	binding	competition with immobilised ligand	1 µM	16%
CCCOc1ccc([C@@H]2[C@@H](C(=O)O)[C@H](c3ccc4c(c3)OCO4)CN2CC(=O)Nc2c(CC)cccc2CC)cc1	cell-free assay	competition with immobilised ligand	1 µM	100%
